High-throughput results deposited in PubChem BioAssay by Broad Institute.
The list is not random: actives were taken first. Their share in the collection is about 3.1%.
rRNA inh HTS – reduced GFP signal of wild-type E. coli, primary screen, bacterial rRNA inhibitor project, GFP/RFP fluorescence, OD600, single point | E. coli WT GFP vs humanized-ribosome RFP mutants, 24 h; active compounds read low; DMSO median 0, no signal -100 | GFP signal change (wild-type ribosome), % (test concentration not listed) | 350,000 tested, 1.6% active;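 active means significant combined selectivity score with lowered wild-type GFP, culture density cut under 30%, mutant RFP and density less affected; inactive means any of these conditions unmet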
E-selectin induc – E-selectin induction in HUVECs, primary screen, imaging, HUVEC, immunofluorescence imaging, single point | P16581 | 260,000 tested, 0.37% active | normalized: neutral wells 0, TNF-alpha wells 100 | activation, % at 7.58 µM;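 active means mean E-selectin-positive cell signal at least 10% of the positive control, reached in at least 60% of replicates, without over 20% cell loss; inconclusive means no rule given, readout overlaps actives, possibly toxicity-flagged; inactive means the rest, including those meeting only one limit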
Target sequence (P16581 whole entry, looked up): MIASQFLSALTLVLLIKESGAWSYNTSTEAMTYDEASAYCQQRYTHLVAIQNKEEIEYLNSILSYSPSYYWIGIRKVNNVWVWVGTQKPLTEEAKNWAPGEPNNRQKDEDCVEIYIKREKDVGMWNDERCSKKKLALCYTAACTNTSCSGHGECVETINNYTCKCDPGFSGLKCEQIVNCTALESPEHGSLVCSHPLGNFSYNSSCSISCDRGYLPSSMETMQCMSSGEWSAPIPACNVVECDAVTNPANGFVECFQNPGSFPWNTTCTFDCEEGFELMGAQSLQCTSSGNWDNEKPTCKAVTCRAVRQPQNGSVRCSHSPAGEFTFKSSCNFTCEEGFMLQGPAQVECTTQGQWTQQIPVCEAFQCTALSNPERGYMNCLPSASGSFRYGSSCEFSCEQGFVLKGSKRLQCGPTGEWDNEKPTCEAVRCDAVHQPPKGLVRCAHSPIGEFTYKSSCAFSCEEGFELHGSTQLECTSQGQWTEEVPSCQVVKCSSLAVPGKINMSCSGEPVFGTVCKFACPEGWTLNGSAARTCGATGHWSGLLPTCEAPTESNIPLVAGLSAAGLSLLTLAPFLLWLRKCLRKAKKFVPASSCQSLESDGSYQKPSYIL
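Material: HUVEC primary endothelial cells; Amount: 3,000 cells per well; Dosing: single concentration; Medium: EGM-2 growth medium on 0.1% gelatin-coated wells; Read-out basis: percent E-selectin-positive cells; Signal: immunofluorescence imaging; Control set: TNF-alpha, DMSO.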
DENV2 CPE rescue – inhibitors of DENV2 cytopathic effect, primary screen, cell-based, plate reader, single concentration | CPE inhibition, % at 9.99 µM | AID 651640, 2012 | 350,000 tested, 1.7% active | DENV2-infected cells, cytopathic effect rescue; in the data active means CPE inhibition above about 20%, passing the limit was not always enough; inconclusive means no clear call, values can overlap the other calls; tested in BHK-21 cells;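 further: 0% = median of neutral control wells and 100% = median of positive control wells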
Cneo AK release – Cryptococcus neoformans cell lysis inducers, primary screen, AK release luminescence, single concentration. lysis activity, % at 15 µM. 360,000 tested, 0.2% active. C. neoformans lysis, adenylate kinase release luminescence, 4 h; normalised: neutral wells 0, clomiphene wells 100. AID 651654, 2012;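 active means mean lysis activity across replicates of at least 80%, whatever share of replicates individually reach that level; inactive means mean lysis activity below 80%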
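read-out = cell lysis signal | test system = log-phase Cryptococcus neoformans yeast cells | input = cells at 5 × 10^6 per mL | medium = fresh YPD growth medium | signal = luminescent adenylate kinase detection reagent | timing = 4 h at 37 °C static, read 1 h later | dosing = single dose | controls = Clomiphene as positive lysis control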
miR122 inh – miR-122 Renilla sensor signal increase in Huh7, primary screen, miR-122 inhibitor project, cell-based, single point, plate reader; activation (reporter increase), % at 12.5 µM; Huh7 miR-122 Renilla luciferase sensor, 48 h; neutral wells = 0, positive control = 100; AID 602342, 2012; 340,000 tested, 0.3% active;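 active means mean replicate activation score at least 90 and every replicate individually at or above 90; inconclusive means only one of the two criteria met; inactive means neither criterion met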;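 further: higher luciferase means less miR-122 activity so hits act as miR-122 inhibitors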
* marks the source's active call; other numbers are inactive results; ? = inconclusive; / = no result shown; ! = a repeat was not active; [ ] = another dose, or the depositor's remark.

SMILES | rRNA inh HTS | E-selectin induc | DENV2 CPE rescue | Cneo AK release | miR122 inh
Cc1ccc(O)c(C(=O)C=Cc2ccccc2)c1 | -1.7 | 0.0 | 7.2 | / | /
COc1ccc2c3c(n(C)c2c1)[C@@H](CO)N(C)CC31CCN(S(=O)(=O)c2cccs2)CC1 | -5.0 | 0.5 | 5.3 | / | /
C[C@H]1CCCCO[C@@H](CN(C)CC2CCCCC2)[C@@H](C)CN([C@@H](C)CO)C(=O)c2cc(NS(=O)(=O)c3ccccc3)ccc2O1 | 0.3 | 0.0 | 0.5 | 65.0 | 1.3[16.7 µM]
COCC(=O)N1[C@@H](C#N)[C@@H](c2ccc(C3=CCCC3)cc2)[C@@H]1CO | 0.2 | -0.2 | -3.6 | -1.3 | /
O=C(O)CSc1ncccc1C(=O)O | 14.2 | -1.2 | 45.6* | / | /
O=C(C[C@@H]1CC[C@@H]2[C@H](COC[C@@H](O)CN2S(=O)(=O)c2ccc(Cl)cc2)O1)NCCN1CCCCC1 | 1.5 | 0.1 | 3.4 | / | /
Cc1ccc(S(=O)(=O)N(C)C[C@@H]2Oc3ccc(NS(=O)(=O)c4ccc(F)cc4)cc3C(=O)N([C@@H](C)CO)C[C@H]2C)cc1 | -5.5 | -0.3 | 2.0 | -2.7 | -1.6[16.7 µM]
CCOC(=O)Cc1csc(NC(=O)Nc2cccc(OC)c2)n1 | -28.8* | / | 6.8 | -2.7 | 0.8
Cc1ccc(S(=O)(=O)N[C@@H]2C=C[C@H](CC(=O)NCCN3CCCCC3)O[C@H]2CO)cc1 | 2.2 | 0.7 | 19.4 | 3.8 | -6.6[16.7 µM]
CN1C(=O)c2cc(NC(=O)Cc3cccs3)ccc2OC[C@@H]2O[C@H](CC(=O)NCC3CCCCC3)CC[C@H]21 | -5.1 | 0.2 | 132.2* | 38.4 | 6.7[16.7 µM]
C[C@@H]1CN([C@H](C)CO)C(=O)c2cc(NS(C)(=O)=O)ccc2O[C@H]1CN(C)CC1CCCCC1 | 3.1 | 0.0 | 8.7 | -1.5 | 14.3[16.7 µM]
CCOC(=O)C1=CNS(=O)(=O)NC1CCc1ccccc1 (stereo not drawn) | -22.1* | / | -12.9 | 1.7 | /
CNC(=O)C[C@@H]1CC[C@@H]2[C@@H](COc3ccc(NC(=O)Nc4c(C)noc4C)cc3C(=O)N2C)O1 | 1.8 | 0.1 | 1.3 | -0.2 | -4.2[16.7 µM]
CO[C@H]1CN(C)C(=O)c2ccc(NS(=O)(=O)c3ccccc3)cc2OC[C@@H](C)N(Cc2cccnc2)C[C@H]1C | -0.4 | -0.1 | -5.3 | -2.4 | /
Cc1c(Cl)cccc1NC(=S)N1CCCCCC1 | -0.5 | 0.0 | 4.9 | 2.4 | 3.8
C[C@@H]1CN([C@@H](C)CO)C(=O)c2cc(NC(=O)Nc3ccc(F)cc3)ccc2O[C@@H](C)CCCCO[C@H]1CN(C)Cc1ccccc1 | -0.1 | 0.2 | 40.4* | 5.1 | -0.1[16.7 µM]
C[C@@H]1CN([C@H](C)CO)C(=O)c2cccc(NS(C)(=O)=O)c2O[C@H]1CN(C)Cc1ccncc1 | 2.3 | 124.6* | -2.2 | -5.9 | -0.8[16.7 µM]
O=C(CNC(=S)N(Cc1ccc(F)cc1)C1CCCCC1)NCC1CCCO1 (stereo not drawn) | 4.2 | -0.1 | 3.5 | / | /
CC(CNC(=O)[C@H]1O[C@@H](n2cnc3c(=O)[nH]c(N)nc32)[C@H](O)[C@@H]1O)c1ccccc1 (stereo partly drawn) | 14.1 | -0.2 | 67.9* | / | /
COC(=O)[C@H]1[C@H](CO)[C@H]2Cn3c(ccc(-c4ccccc4F)c3=O)[C@H]2N1CC1CCCC1 | -5.9 | -0.1 | -14.9 | -5.5 | 6.7[16.7 µM]
Cc1cc(Br)ccc1NC(=O)CN(C)C(=O)COc1cccc2c1OC(C)(C)C2 | -11.8 | / | 90.8* | 2.2 | /
C[C@@H]1CN([C@H](C)CO)S(=O)(=O)c2ccc(C#CC3CC3)cc2O[C@@H]1CN(C)C(=O)c1ccccc1 | -1.2 | 0.3 | / | 0.9 | -9.1[16.7 µM]
O=C(Cc1cccnc1)N1CC(=O)N2[C@@H](CO)[C@H](c3ccc(C#CC4CCCC4)cc3)[C@@H]2C1 | 1.6 | -0.6 | 18.9 | / | /
CC(=O)Nc1ccc2c(c1)C(=O)N(C)[C@H]1CC[C@H](CC(=O)Nc3cccc(F)c3)O[C@@H]1CO2 | 6.9 | 0.1 | 14.1 | / | /
COc1ccc(NC(=O)N(C)C[C@@H]2Oc3ccc(NC(=O)Cc4ccccc4)cc3CC(=O)N([C@H](C)CO)C[C@H]2C)cc1 | 2.3 | 336.5* | 0.2 | -4.6 | 1.8[16.7 µM]
SMILES | rRNA inh HTS | E-selectin induc | DENV2 CPE rescue | Cneo AK release | miR122 inh
Clc1ccccc1OCc1nc(-c2ccc(Br)o2)no1 | -18.0 | -0.4 | -7.0 | -8.8 | 7.4
C/C=C/c1ccccc1[C@H]1[C@@H](CO)N(C(=O)NC2CCCC2)[C@H]1C#N | 2.9 | 0.0 | 2.0 | / | /
CC(C)(C)S(=O)N1Cc2cc(C(=O)NCc3ccc4c(c3)OCO4)nc(-c3cccc(C#CCC4CCCC4)c3)c2[C@H]1CCO (stereo partly drawn) | / | / | 6.5 | / | /
Cc1ccc(C2=C(O)C(=O)C(c3ccc(C)cc3)=C(O)C2=O)cc1 | 5.5 | -0.3 | 55.7* | / | /
N#C[C@@H]1[C@H](c2ccccc2-c2cccc(F)c2)[C@H](CO)N1C(=O)C1CCCC1 | -4.8 | 0.9 | 36.7* | / | /
C[C@H]1CN([C@@H](C)CO)C(=O)c2c(c3ccccc3n2C)-c2ccccc2CO[C@H]1CN(C)C(=O)Nc1cccc(Cl)c1Cl | 0.4 | -3.7 | 1.8 | / | /
COc1ccc(S(=O)(=O)N(C)C[C@H]2OCCCC[C@@H](C)Oc3ccc(NC(=O)CCCN(C)C)cc3C(=O)N([C@H](C)CO)C[C@@H]2C)cc1 | 1.0 | 0.0 | 6.2 | -2.1 | 6.7[16.7 µM]
Cc1ccc2nc(NC(=O)C3CCN(S(=O)(=O)c4cccs4)CC3)sc2c1 | / | / | / | 5.5 | 1.4
CC(C)(C)C1CCC(=O)N(CCOc2ccccc2)CC1 (stereo not drawn) | -40.0 | 1.0 | 65.9* | -1.5 | -11.6
O=C(N/N=C/c1ccc(O)c(O)c1)c1ccc(CSc2cccc3cccnc23)cc1 | -16.3* | / | / | / | -6.7
O=C(O)c1cc(/C=C/c2ccc(N3CCOCC3)cc2)nc2ccccc12 | -25.0* | -0.2 | -2.0 | / | /
COc1ccc(C(=O)c2ccc3oc(-c4ccc(OC)cc4)c(C#CCCO)c3c2)cc1 | 4.1 | 0.4 | 78.9* | -0.5 | 11.9
CN1C(=O)c2cc(NC(=O)c3cccs3)ccc2OC[C@H]2O[C@H](CC(=O)NCCN3CCCCC3)CC[C@H]21 | 2.8 | 0.0 | 4.2 | 63.5 | -16.7[16.7 µM]
C[C@@H]1CCCCO[C@H](CN(C)C(=O)Nc2ccc(C(F)(F)F)cc2)[C@@H](C)CN([C@H](C)CO)C(=O)c2cc(NC(=O)c3ccncc3)ccc2O1 | 6.5 | -0.2 | 21.0*! | -13.5 | 3.6
C/C=C/c1ccc([C@H]2[C@@H](CO)N(CC3CCCC3)C23CN(S(=O)(=O)CC)C3)cc1 | -7.4 | 0.2 | 23.1* | / | /
C[C@@H]1CCCCO[C@@H](CN(C)C(=O)CCC(F)(F)F)[C@@H](C)CN([C@H](C)CO)C(=O)c2cc(NC(=O)Nc3ccc4c(c3)OCO4)ccc2O1 | 3.9 | 0.2 | 42.0* | 0.8 | 0.1[16.7 µM]
Cc1ccccc1S(=O)(=O)N1CC[C@@H]2[C@H](CO)Nc3ccc(-c4ccccc4F)cc3[C@@H]21 | 0.6 | -0.9 | 43.3* | -2.5 | 28.2[16.7 µM]
COc1ccc(S(=O)(=O)Nc2ccc3c(c2)CC(=O)N([C@H](C)CO)C[C@@H](C)[C@H](CN(C)S(=O)(=O)c2ccc(F)cc2)O3)cc1 | -3.1 | -15.2 | 43.3* | 1.0 | -6.3[16.7 µM]
COCCNC(=O)C[C@@H]1C[C@H]2c3cc(N(C)C)ccc3O[C@H]2[C@@H](CO)O1 | 5.8 | 0.2 | 0.1 | 0.5 | 4.4[16.7 µM]
C[C@H](CO)N1C[C@H](C)[C@@H](CN(C)Cc2ccc(C(=O)Nc3ccccc3N)cc2)Oc2ccc(N(C)C)cc2C1=O | -1.1 | 2.0 | 2.6 | 8.3 | 58.9[16.7 µM]
O=C(NC1CCCCC1)N[C@H]1CC[C@@H](CCNS(=O)(=O)c2ccccc2)O[C@H]1CO | 1.1 | 0.9 | -0.3 | -1.5 | /
O=C(Nc1ccc2c(c1)OCO2)c1cc(-c2ccncc2)nc2ccccc12 | -21.6* | / | -3.9 | -1.4 | 6.3
Nc1ccn([C@@H]2O[C@H](CO)[C@@H](O)[C@H]2O)c(=O)n1 | / | 0.0 | -8.8 | 1.0 | -5.4
CCc1nc2ccccc2n1CCc1ccccc1 | -24.1* | 6.7 | 4.1 | / | /
C[C@@H]1CCCCO[C@H](CN(C)C(=O)Nc2ccc(C(F)(F)F)cc2)[C@@H](C)CN([C@H](C)CO)C(=O)c2cc(NS(=O)(=O)c3ccc(F)cc3)ccc2O1 | 7.5 | / | 21.4* | 3.9 | 4.2[16.7 µM]
COCC(=O)Nc1ccc2c(c1)[C@H]1C[C@H](CC(=O)NCCN3CCCCC3)O[C@@H](CO)[C@H]1O2 | 2.4 | -0.2 | -0.7 | 3.1 | -0.7[16.7 µM]
